Measured values reported in ChEMBL document CHEMBL1949660 (Bioorg Med Chem Lett, 2012).
One block for each molecule: values may come before it. Active and inactive are the calls of the source.

Legend:
Histamine H3 receptor [1] = biological target: T1, Histamine H3 receptor (Homo sapiens, UniProt Q9Y5N1); experiment: Displacement of [3H]NAMH from human histamine H3 receptor expressed in CHO cells; format: cell-based
How it was run: (§1)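 Radioligand displacement of [³H]NAMH from membranes isolated from CHO cells transfected with cloned human H₃ or rat H₃ receptors.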

Histamine H3 receptor [2] = biological target: Histamine H3 receptor (Rattus norvegicus, UniProt Q9QYN8); experiment: Displacement of [3H]NAMH from rat histamine H3 receptor expressed in CHO cells; format: cell-based; how it was run: as §1
Sequence of Histamine H3 receptor (Rattus norvegicus, UniProt Q9QYN8) (Q9QYN8 whole entry): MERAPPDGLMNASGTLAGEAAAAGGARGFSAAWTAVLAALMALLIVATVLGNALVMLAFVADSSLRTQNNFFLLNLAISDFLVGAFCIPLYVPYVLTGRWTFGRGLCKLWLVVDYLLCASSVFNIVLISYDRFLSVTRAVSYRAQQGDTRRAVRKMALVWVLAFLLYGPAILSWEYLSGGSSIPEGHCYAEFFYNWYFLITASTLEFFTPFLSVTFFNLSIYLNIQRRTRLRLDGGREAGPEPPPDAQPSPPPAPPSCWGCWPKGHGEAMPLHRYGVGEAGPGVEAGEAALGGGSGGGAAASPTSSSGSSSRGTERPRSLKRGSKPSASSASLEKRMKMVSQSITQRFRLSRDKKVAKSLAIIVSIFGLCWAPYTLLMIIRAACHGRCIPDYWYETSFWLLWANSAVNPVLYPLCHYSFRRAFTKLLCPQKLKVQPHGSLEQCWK

Cytochrome P450 2D6 = Cytochrome P450 2D6 (Homo sapiens, UniProt P10635); experiment: Inhibition of CYP2D6; format: ADME
Sequence of Cytochrome P450 2D6 (P10635 whole entry): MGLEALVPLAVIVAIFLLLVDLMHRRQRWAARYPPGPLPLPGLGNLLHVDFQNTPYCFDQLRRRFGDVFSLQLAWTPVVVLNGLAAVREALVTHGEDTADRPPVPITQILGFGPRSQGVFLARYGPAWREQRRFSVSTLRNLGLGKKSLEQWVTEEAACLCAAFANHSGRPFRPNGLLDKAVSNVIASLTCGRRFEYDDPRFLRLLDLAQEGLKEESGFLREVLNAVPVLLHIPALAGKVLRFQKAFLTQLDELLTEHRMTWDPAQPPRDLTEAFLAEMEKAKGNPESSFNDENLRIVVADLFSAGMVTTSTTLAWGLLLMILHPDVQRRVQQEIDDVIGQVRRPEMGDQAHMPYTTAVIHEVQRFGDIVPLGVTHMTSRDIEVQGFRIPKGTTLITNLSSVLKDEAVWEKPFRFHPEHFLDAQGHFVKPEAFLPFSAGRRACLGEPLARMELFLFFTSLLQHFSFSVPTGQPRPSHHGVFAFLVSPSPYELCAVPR

Homo sapiens [3] = species: Homo sapiens; experiment: Selectivity for human histamine H3 receptor over human histamine H2 receptor
How it was run: (§2)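 The hH3 side comes from displacement of [³H]NAMH binding in membranes from CHO cells transfected with cloned human H3 receptor. Human H1, H2 and H4 receptors were tested in an outsourced receptor selectivity profiling screen (LeadProfiler/Spectrum). The value is the fold-selectivity of hH3 over each subtype.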

Rattus norvegicus [4] = experiment: Effect on sleep-awake cycle in EEG/EMG rat model assessed as wake promotion at 10 mg/kg, ip after 2 hrs; format: functional; conditions: route intraperitoneal
How it was run: (§3)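 Rats surgically implanted for chronic EEG and EMG recording. Wake, slow-wave sleep and REM sleep scored by standard criteria. Doses spanned […]–30 mg/kg ip, given during the normal quiet (lights-on) period, with a vehicle group as control. Cumulative wake time taken as AUC over time after dosing. Statistics by ANOVA.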

Histamine H3 receptor [5] = biological target: T1, Histamine H3 receptor; experiment: Inverse agonist activity at human histamine H3 receptor assessed as inhibition of R-alpha-methylhistamine-induced [35S]GTPgammaS binding; format: functional
Rattus norvegicus [6] = experiment: Effect on sleep-awake cycle in EEG/EMG rat model assessed as wake surplus at 30 mg/kg, ip up to 22 hrs; format: functional, organism-based; design: dose 30 mg/kg; how it was run: as §3
Rattus norvegicus [7] = experiment: Effect on sleep-awake cycle in ip dosed EEG/EMG rat model assessed as wake promotion after 4 hrs; format: functional, organism-based; how it was run: as §3
Rattus norvegicus [8] = experiment: Effect on sleep-awake cycle in EEG/EMG rat model assessed as wake promotion at 0.1 to 1 mg/kg, ip after 4 hrs relative to control; format: functional; conditions: dose mg/kg 0.1-1; route intraperitoneal; how it was run: as §3
Homo sapiens [9] = species: Homo sapiens; experiment: Selectivity for human histamine H3 receptor over human histamine H4 receptor; how it was run: as §2
[10] = Plasma protein binding in dog; format: ADME, cell-free, Canis lupus familiaris; conditions: read-out: PPB
Rattus norvegicus [11] = experiment: Effect on sleep-awake cycle in EEG/EMG rat model assessed as awake time at 10 mg/kg, ip after 4 hrs relative to control; format: functional; conditions: route intraperitoneal; how it was run: as §3
Cytochrome P450 3A4 = Cytochrome P450 3A4 (Homo sapiens, UniProt P08684); experiment: Inhibition of CYP3A4; format: ADME
Sequence of Cytochrome P450 3A4 (P08684 whole entry): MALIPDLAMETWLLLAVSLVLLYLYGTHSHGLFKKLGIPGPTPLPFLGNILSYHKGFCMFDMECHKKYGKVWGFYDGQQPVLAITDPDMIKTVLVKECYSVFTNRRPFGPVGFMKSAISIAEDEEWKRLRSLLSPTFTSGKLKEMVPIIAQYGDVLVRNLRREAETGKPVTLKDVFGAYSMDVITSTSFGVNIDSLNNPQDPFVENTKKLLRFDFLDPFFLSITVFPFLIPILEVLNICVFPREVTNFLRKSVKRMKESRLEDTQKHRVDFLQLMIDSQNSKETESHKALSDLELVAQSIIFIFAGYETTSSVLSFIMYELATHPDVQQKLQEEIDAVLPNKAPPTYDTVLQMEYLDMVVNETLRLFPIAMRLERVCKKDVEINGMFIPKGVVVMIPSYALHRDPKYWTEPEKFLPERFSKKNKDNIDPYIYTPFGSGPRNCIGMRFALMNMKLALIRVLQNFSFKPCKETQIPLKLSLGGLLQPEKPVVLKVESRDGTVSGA

[12] = Half life in rat liver microsomes; format: ADME, Microsome
[13] = Half life in dog liver microsomes; format: ADME, Canis lupus familiaris, Microsome
[14] = Half life in monkey liver microsomes; format: ADME, Macaca mulatta, Microsome; conditions: rhesus monkey
[15] = Plasma protein binding in human; format: ADME, cell-free; conditions: read-out: PPB
[16] = Volume of distribution in rat at 1 mg/kg, iv; format: ADME, organism-based; design: dose 1 mg/kg, route intravenous; conditions: in vivo
How it was run: (§4)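 Rat PK: iv dose with vehicle 3% DMSO, 30% solutol, 67% phosphate buffered saline. Oral 5 mg/kg dose with vehicle 50% Tween 80, 40% propylene carbonate, 10% propylene glycol.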

[17] = biological target: Voltage-gated inwardly rectifying potassium channel KCNH2 (Homo sapiens, UniProt Q12809); experiment: Inhibition of human Erg by patch clamp assay
Sequence of Voltage-gated inwardly rectifying potassium channel KCNH2 (Q12809 whole entry): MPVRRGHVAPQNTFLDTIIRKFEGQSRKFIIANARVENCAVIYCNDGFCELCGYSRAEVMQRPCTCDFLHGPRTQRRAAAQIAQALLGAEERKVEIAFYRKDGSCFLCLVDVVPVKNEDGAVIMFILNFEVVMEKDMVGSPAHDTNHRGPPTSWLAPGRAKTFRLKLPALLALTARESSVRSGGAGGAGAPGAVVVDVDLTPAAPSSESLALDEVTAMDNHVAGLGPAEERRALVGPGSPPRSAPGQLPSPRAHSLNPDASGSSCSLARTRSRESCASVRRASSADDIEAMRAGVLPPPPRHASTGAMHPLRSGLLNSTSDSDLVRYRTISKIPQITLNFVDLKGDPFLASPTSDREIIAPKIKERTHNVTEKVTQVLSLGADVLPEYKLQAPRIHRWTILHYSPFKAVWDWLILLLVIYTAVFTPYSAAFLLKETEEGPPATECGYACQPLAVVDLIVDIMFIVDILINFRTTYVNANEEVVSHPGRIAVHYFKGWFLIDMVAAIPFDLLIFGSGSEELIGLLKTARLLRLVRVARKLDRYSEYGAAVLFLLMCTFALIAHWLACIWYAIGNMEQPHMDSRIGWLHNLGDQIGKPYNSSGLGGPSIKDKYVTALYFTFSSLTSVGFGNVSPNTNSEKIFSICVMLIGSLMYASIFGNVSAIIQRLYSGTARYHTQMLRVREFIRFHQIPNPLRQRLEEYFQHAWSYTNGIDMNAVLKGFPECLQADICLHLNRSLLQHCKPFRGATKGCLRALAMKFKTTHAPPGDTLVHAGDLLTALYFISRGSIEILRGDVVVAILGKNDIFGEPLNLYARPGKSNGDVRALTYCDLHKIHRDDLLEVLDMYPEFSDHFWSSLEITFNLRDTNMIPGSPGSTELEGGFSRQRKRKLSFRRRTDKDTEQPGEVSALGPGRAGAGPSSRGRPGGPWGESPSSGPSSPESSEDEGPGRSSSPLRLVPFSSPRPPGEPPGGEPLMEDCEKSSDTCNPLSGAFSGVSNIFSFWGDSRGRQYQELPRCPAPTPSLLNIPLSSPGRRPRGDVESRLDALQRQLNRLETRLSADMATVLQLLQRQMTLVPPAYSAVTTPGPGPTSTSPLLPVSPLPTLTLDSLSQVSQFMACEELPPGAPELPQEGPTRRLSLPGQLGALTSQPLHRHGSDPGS

Rattus norvegicus [18] = experiment: Effect on sleep-awake cycle in EEG/EMG rat model assessed as sleep rebound at 0.1 to 30 mg/kg, ip; format: functional, organism-based; how it was run: as §3
Cytochrome P450 1A2 = biological target: T2, Cytochrome P450 1A2 (Homo sapiens, UniProt P05177); experiment: Inhibition of CYP1A2; format: ADME
T2 sequence (P05177 whole entry): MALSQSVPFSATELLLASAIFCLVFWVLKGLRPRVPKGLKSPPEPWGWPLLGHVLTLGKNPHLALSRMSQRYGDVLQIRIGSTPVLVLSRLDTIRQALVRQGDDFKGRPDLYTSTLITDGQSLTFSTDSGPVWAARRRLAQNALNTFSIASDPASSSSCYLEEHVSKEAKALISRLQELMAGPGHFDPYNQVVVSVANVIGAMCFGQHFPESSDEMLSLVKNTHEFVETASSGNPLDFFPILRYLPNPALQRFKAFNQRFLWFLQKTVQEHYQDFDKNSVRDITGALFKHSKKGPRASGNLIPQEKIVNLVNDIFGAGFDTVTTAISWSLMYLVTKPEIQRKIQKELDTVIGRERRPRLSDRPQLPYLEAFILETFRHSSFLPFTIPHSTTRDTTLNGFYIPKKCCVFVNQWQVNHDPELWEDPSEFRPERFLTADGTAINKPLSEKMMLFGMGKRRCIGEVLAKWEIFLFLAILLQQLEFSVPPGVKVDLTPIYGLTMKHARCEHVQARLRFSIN

Rattus norvegicus [19] = experiment: Effect on sleep-awake cycle in EEG/EMG rat model assessed as wake promotion time at 1 mg/kg, ip after 4 hrs (reference value: 80 +/- 5 mins); format: functional; conditions: route intraperitoneal; how it was run: as §3
[20] = Drug uptake in rat brain at 5 mg/kg, po measured after 6 hrs; format: ADME, organism-based; design: dose 5 mg/kg, route oral; conditions: read-out: Drug uptake
How it was run: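 Rats given 5 mg/kg po in 50% Tween 80, 40% propylene carbonate, 10% propylene glycol. Brain concentration determined 6 h after dosing.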

[21] = Ratio drug uptake in brain to plasma of rat at 10 mg/kg, ip measured after 6 hrs; format: ADME, organism-based; design: dose 10 mg/kg, route intraperitoneal; conditions: read-out: BPR
[22] = Oral bioavailability in rat at 5 mg/kg; format: ADME, organism-based; conditions: in vivo; how it was run: as §4
Rattus norvegicus [23] = experiment: Effect on sleep-awake cycle in EEG/EMG rat model assessed as maximal cumulative wake surplus time at 30 mg/kg, ip after 7 hrs relative to control; format: functional; conditions: route intraperitoneal; how it was run: as §3
Rattus norvegicus [24] = experiment: Effect on sleep-awake cycle in EEG/EMG rat model assessed as awake time at 30 mg/kg, ip after 4 hrs relative to control; format: functional; conditions: route intraperitoneal; how it was run: as §3
Rattus norvegicus [25] = experiment: Effect on sleep-awake cycle in EEG/EMG rat model assessed as wake promotion time at 30 mg/kg, ip after 4 hrs relative to control; format: functional; conditions: route intraperitoneal; how it was run: as §3
[26] = Apparent permeability across human Caco2 cells; format: ADME, cell-based; conditions: Caco-2
Rattus norvegicus [27] = experiment: Effect on sleep-awake cycle in EEG/EMG rat model assessed as wake promotion time at 0.1 mg/kg, ip after 4 hrs (reference value: 80 +/- 5 mins); format: functional; conditions: route intraperitoneal; how it was run: as §3
Cytochrome P450 2C9 = Cytochrome P450 2C9 (Homo sapiens, UniProt P11712); experiment: Inhibition of CYP2C9; format: ADME
Sequence of Cytochrome P450 2C9 (P11712 whole entry): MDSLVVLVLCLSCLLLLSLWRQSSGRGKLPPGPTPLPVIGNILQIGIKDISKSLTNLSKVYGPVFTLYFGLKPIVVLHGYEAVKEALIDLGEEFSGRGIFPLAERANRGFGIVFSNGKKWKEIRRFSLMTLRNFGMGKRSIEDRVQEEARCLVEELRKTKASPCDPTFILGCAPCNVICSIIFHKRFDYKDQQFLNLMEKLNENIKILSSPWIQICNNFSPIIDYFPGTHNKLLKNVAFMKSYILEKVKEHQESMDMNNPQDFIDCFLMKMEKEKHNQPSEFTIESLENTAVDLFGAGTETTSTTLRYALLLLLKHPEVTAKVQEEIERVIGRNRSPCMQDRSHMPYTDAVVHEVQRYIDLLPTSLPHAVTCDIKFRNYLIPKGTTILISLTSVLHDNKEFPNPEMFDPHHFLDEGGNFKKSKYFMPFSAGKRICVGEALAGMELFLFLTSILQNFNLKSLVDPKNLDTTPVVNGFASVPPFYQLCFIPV

Cytochrome P450 2C19 = Cytochrome P450 2C19 (Homo sapiens, UniProt P33261); experiment: Inhibition of CYP2C19; format: ADME
Sequence of Cytochrome P450 2C19 (P33261 whole entry): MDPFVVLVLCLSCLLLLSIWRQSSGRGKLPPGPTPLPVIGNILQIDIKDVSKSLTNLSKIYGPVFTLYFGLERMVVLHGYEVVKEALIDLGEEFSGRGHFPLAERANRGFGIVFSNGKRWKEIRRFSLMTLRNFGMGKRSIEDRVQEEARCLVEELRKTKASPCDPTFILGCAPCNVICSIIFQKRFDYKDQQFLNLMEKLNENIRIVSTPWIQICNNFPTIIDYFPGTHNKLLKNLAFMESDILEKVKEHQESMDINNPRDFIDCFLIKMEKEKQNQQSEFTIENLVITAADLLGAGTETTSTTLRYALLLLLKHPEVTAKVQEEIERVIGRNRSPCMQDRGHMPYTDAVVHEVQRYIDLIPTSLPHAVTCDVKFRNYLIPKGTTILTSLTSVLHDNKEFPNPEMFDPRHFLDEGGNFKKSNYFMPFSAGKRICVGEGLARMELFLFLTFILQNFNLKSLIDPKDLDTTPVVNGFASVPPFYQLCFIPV

[28] = Half life in rat at 1 mg/kg, iv; format: ADME, organism-based; design: dose 1 mg/kg, route intravenous; conditions: in vivo; how it was run: as §4
[29] = Plasma protein binding in rat; format: ADME, cell-free; conditions: read-out: PPB
Rattus norvegicus [30] = experiment: Effect on sleep-awake cycle in EEG/EMG rat model assessed as wake promotion time at 0.3 mg/kg, ip after 4 hrs (reference value: 80 +/- 5 mins); format: functional; conditions: route intraperitoneal; how it was run: as §3
Homo sapiens [31] = species: Homo sapiens; experiment: Selectivity for human histamine H3 receptor over human histamine H1 receptor; how it was run: as §2
[32] = Clearance in rat at 1 mg/kg, iv; format: ADME, organism-based; design: dose 1 mg/kg, route intravenous; conditions: in vivo; how it was run: as §4
[33] = Half life in human liver microsomes; format: ADME, Microsome
[34] = Cmax in rat at 5 mg/kg, po; format: ADME, organism-based; design: dose 5 mg/kg, route oral; conditions: in vivo
Rattus norvegicus [35] = experiment: Effect on sleep-awake cycle in EEG/EMG rat model assessed as wake promotion time at 10 mg/kg, ip after 4 hrs relative to control; format: functional; conditions: route intraperitoneal; how it was run: as §3
Rattus norvegicus [36] = experiment: Inhibition of RAMH-induced dipsogenia in ip dosed rat; format: functional
[37] = biological target: Sodium-dependent dopamine transporter (Homo sapiens) (UniProt Q01959); experiment: Inhibition of DAT at 10 uM
Sequence of Sodium-dependent dopamine transporter (Homo sapiens) (Q01959 whole entry): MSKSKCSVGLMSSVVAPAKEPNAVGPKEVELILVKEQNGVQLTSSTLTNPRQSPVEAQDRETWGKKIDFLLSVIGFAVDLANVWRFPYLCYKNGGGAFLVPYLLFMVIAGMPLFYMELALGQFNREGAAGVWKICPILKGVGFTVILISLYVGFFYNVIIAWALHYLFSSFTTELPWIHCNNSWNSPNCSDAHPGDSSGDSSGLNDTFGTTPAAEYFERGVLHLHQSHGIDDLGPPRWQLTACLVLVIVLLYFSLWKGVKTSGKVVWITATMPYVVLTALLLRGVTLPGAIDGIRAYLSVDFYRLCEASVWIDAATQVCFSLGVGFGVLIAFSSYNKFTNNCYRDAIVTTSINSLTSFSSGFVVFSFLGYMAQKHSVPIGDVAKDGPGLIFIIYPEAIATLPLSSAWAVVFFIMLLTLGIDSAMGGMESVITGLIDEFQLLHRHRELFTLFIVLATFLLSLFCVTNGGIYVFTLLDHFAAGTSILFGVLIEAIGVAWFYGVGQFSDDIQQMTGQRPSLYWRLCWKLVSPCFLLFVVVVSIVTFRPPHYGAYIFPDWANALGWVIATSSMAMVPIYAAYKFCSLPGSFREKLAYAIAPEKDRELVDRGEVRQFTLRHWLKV

T1 sequence (Q9Y5N1 whole entry): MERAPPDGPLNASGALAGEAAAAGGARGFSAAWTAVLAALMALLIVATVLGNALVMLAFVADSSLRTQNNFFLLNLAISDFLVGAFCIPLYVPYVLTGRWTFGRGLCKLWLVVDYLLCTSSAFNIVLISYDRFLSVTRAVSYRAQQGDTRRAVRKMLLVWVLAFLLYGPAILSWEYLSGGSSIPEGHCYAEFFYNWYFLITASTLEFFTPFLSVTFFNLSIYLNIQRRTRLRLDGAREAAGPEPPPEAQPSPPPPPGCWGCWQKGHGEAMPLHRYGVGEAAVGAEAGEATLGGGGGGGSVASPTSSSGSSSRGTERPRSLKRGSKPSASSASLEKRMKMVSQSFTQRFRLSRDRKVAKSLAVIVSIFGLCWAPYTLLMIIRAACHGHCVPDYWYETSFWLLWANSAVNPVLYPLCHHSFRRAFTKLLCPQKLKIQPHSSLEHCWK

Ki (Histamine H3 receptor [1]): 2.4 nM | Ki (Histamine H3 receptor [2]): 3.1 nM
SMILES: Cn1nc(-c2ccc(OC3CCN(C4CCC4)CC3)cc2)ccc1=O

Ki (Histamine H3 receptor [2]): 9.6 nM
SMILES: C[C@@H]1CC(=O)NN=C1c1ccc(OC2CCN(C3CCC3)CC2)cc1

Ki (Histamine H3 receptor [1]): 12 nM | Ki (Histamine H3 receptor [2]): 28 nM
SMILES: CC1(C)CC(c2ccc(OC3CCN(C4CCC4)CC3)nc2)=NNC1=O

Ki (Histamine H3 receptor [1]): 15 nM | Ki (Histamine H3 receptor [2]): 101 nM
SMILES: CC(C)N1CCC(Oc2ccc(-c3ccc(=O)[nH]n3)cn2)CC1

Ki (Histamine H3 receptor [1]): 695 nM | Ki (Histamine H3 receptor [2]): > 1000 nM
SMILES: Cn1nc(-c2ccc(OC3CCNCC3)cc2)ccc1=O

IC50 (Cytochrome P450 2D6): > 30000 nM | Selectivity ratio (Homo sapiens [3]): > 1000 | EC50 (Histamine H3 receptor [5]): 0.8 nM | Selectivity ratio (Homo sapiens [9]): > 1000 | fraction unbound [10]: 0.5 | IC50 (Cytochrome P450 3A4): > 30000 nM | half-life [12]: > 40 min | half-life [13]: > 40 min | half-life [14]: > 40 min | fraction unbound [15]: 0.5 | Vd [16]: 3.1 L/kg | IC50 (Cytochrome P450 1A2): > 30000 nM | concentration at 6 h [20]: 2100 nM | Kp at 6 h [21]: 4 | bioavailability [22]: 33% | Papp [26]: 27 ×10⁻⁶ cm/s | IC50 (Cytochrome P450 2C9): > 30000 nM | IC50 (Cytochrome P450 2C19): > 30000 nM | half-life [28]: 114 min | fraction unbound [29]: 0.5 | Ki (Histamine H3 receptor [1]): 2.7 nM | Selectivity ratio (Homo sapiens [31]): > 1000 | clearance [32]: 18 mL/min/kg | half-life [33]: > 40 min | Ki (Histamine H3 receptor [2]): 4.4 nM | Cmax [34]: 270 ng/mL | inhibition [37]: 8%
SMILES: CC1(C)CC(c2ccc(OC3CCN(C4CCC4)CC3)cc2)=NNC1=O
Activity (Rattus norvegicus [4]): 90% | Activity (Rattus norvegicus [6]): Active | Activity (Rattus norvegicus [7]): Dose-dependent effect | Activity (Rattus norvegicus [8]): 45% | Activity (Rattus norvegicus [11]): 84% | IC50 [17]: 21000 nM | Activity (Rattus norvegicus [18]): inactive | Time (Rattus norvegicus [19]): 116 min | Time (Rattus norvegicus [23]): 196 min | Activity (Rattus norvegicus [24]): 98% | Activity (Rattus norvegicus [25]): 193% | Time (Rattus norvegicus [27]): 115 min | Time (Rattus norvegicus [30]): 122 min | Activity (Rattus norvegicus [35]): 152% | ED50 (Rattus norvegicus [36]): 0.14 mg/kg | inhibition (Rattus norvegicus [36]): Dose-dependent effect
